Source: ChEMBL document CHEMBL1143613, “Neurosteroid analogues. 10. The effect of methyl group substitution at the C-6 and C-7 positions on the GABA modulatory and anesthetic actions of (3alpha,5alpha)- and (3alpha,5beta)-3-hydroxypregnan-20-one” (J Med Chem, 2005)

Legend:
[1] = target: GABA-A receptor; anion channel; test: Displacement of [35S]TBPS from picrotoxin site of GABA-A receptor of rat brain membranes; type: cell membranes, Membrane
[2] = Dose required for measuring the loss of righting reflex (LRR) in Xenopus laevis tadpoles; type: functional
Summary of the method: (§1)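 Xenopus laevis tadpoles scored for loss of swimming (LSR) or righting (LRR) response. 10 animals were used at each of five or more concentrations. Error given as standard error of the mean.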

[3] = Dose required for measuring loss of swimming reflex (LSR) in Xenopus laevis tadpoles; type: functional; summary of the method: as §1
[4] = target: T1, GABA-A receptor; alpha-1/beta-2/gamma-2 (Rattus norvegicus) (UniProt P18508+P62813+P63138); test: Ratio of currents mediated by rat Alpha-1-beta-2-gamma-2L GABA-A receptor expressed in Xenopus oocytes at 1.0 uM in presence of 2 uM GABA; type: cell-based; conditions: Oocyte
Summary of the method: (§2)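 Rat α1β2γ2L GABAA receptors expressed in Xenopus oocytes. Test compound at 0.1, 1 or 10 µM was co-applied with 2 µM GABA, the control GABA concentration. The value is the ratio of current with compound to current without it. At least four oocytes per concentration, with standard error of the mean.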

[5] = target: T1, GABA-A receptor; alpha-1/beta-2/gamma-2 (Rattus norvegicus); test: Ratio of currents mediated by rat Alpha-1-beta-2-gamma-2L GABA-A receptor expressed in Xenopus oocytes at 10 uM in the absence of GABA; type: cell-based; conditions: Oocyte
Summary of the method: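 Direct gating on rat α1β2γ2L GABAA receptors in Xenopus oocytes. Compound at 10 µM was applied with no GABA. The value is the compound-only current divided by the current from 2 µM GABA alone. At least four oocytes, with standard error of the mean.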

[6] = target: T1, GABA-A receptor; alpha-1/beta-2/gamma-2 (Rattus norvegicus); test: Ratio of currents mediated by rat Alpha-1-beta-2-gamma-2L GABA-A receptor expressed in Xenopus oocytes at 0.1 uM in presence of 2 uM GABA; type: cell-based; conditions: Oocyte; summary of the method: as §2
[7] = target: T1, GABA-A receptor; alpha-1/beta-2/gamma-2 (Rattus norvegicus); test: Ratio of currents mediated by rat Alpha-1-beta-2-gamma-2L GABA-A receptor expressed in Xenopus oocytes at 10 uM in presence of 2 uM GABA; type: cell-based; conditions: Oocyte; summary of the method: as §2

CC(=O)[C@H]1CC[C@H]2[C@@H]3[C@@H](C)C[C@@H]4C[C@H](O)CC[C@]4(C)[C@H]3CC[C@]12C showed an IC50 [1] of 1240 nM, an ED50 [2] of 1360 nM and an ED50 [3] of 5500 nM.
CC(=O)[C@H]1CC[C@H]2[C@@H]3[C@H](C)C[C@H]4C[C@@H](O)CC[C@]4(C)[C@H]3CC[C@]12C showed an ED50 [2] of 1630 nM and an ED50 [3] of 5500 nM.
CC(=O)[C@H]1CC[C@H]2[C@@H]3C[C@@H](C)[C@@H]4C[C@H](O)CC[C@]4(C)[C@H]3CC[C@]12C gave an IC50 [1] of 45 nM, an ED50 [2] of 400 nM and a Ratio [4] of 4.36. The ED50 [3] was 550 nM, the Ratio [5] was 0.62 and the Ratio [6] was 1.48. It also gave a Ratio [7] of 22.5.
CC(=O)[C@H]1CC[C@H]2[C@@H]3C[C@@H](C)[C@H]4C[C@H](O)CC[C@]4(C)[C@H]3CC[C@]12C gave an IC50 [1] of 5.7 nM, an ED50 [2] of 510 nM and a Ratio [4] of 7.7. It also gave an ED50 [3] of 1050 nM, a Ratio [5] of 0.59 and a Ratio [6] of 2.5. For the same compound, the Ratio [7] was 10.
With CC(=O)[C@H]1CC[C@H]2[C@@H]3C[C@H](C)[C@@H]4C[C@H](O)CC[C@]4(C)[C@H]3CC[C@]12C the IC50 [1] was 3080 nM, the ED50 [2] was 2660 nM and the Ratio [4] was 1.02. For the same compound, the ED50 [3] was 5500 nM, the Ratio [5] was 0.15 and the Ratio [6] was 0.96. For the same compound, the Ratio [7] was 2.51.
CC(=O)[C@H]1CC[C@H]2[C@@H]3CC[C@H]4C[C@H](O)CC[C@]4(C)[C@H]3CC[C@]12C showed an ED50 [2] of 420 nM, a Ratio [4] of 3.89 and an ED50 [3] of 5500 nM. It also gave a Ratio [5] of 0.37, a Ratio [6] of 1.26 and a Ratio [7] of 9.65.
Compound CC(=O)[C@H]1CC[C@H]2[C@@H]3[C@H](C)C[C@H]4C[C@H](O)CC[C@]4(C)[C@H]3CC[C@]12C has an IC50 [1] of 5990 nM, an ED50 [2] of 2680 nM and an ED50 [3] of 5500 nM.
CC(=O)[C@H]1CC[C@H]2[C@@H]3[C@@H](C)C[C@H]4C[C@H](O)CC[C@]4(C)[C@H]3CC[C@]12C showed an IC50 [1] of 1240 nM, an ED50 [2] of 1340 nM and an ED50 [3] of 5500 nM.
With CC(=O)[C@H]1CC[C@H]2[C@@H]3[C@H](C)C[C@@H]4C[C@H](O)CC[C@]4(C)[C@H]3CC[C@]12C the IC50 [1] was 1040 nM, the ED50 [2] was 1670 nM and the ED50 [3] was 5500 nM.
Compound CC(=O)[C@H]1CC[C@H]2[C@@H]3[C@H](C)C[C@@H]4C[C@@H](O)CC[C@]4(C)[C@H]3CC[C@]12C has an IC50 [1] of 10800 nM, an ED50 [2] of 1250 nM and an ED50 [3] of 10000 nM.
CC(=O)[C@H]1CC[C@H]2[C@@H]3C[C@H](C)[C@H]4C[C@H](O)CC[C@]4(C)[C@H]3CC[C@]12C gave an IC50 [1] of 2940 nM, an ED50 [2] of 1400 nM and a Ratio [4] of 1.17. For the same compound, the ED50 [3] was 8900 nM, the Ratio [5] was 0.06 and the Ratio [6] was 1.01. The Ratio [7] was 3.24.
In the case of CC(=O)[C@H]1CC[C@H]2[C@@H]3CC[C@@H]4C[C@H](O)CC[C@]4(C)[C@H]3CC[C@]12C, the ED50 [2] is reported as 60 nM, the Ratio [4] is reported as 2.82 and the ED50 [3] is reported as 300 nM. The Ratio [5] was 0.06, the Ratio [6] was 1.2 and the Ratio [7] was 9.77.
